Data published in ChEMBL document CHEMBL1833955, “Optimization of (arylpiperazinylbutyl)oxindoles exhibiting selective 5-HT₇ receptor antagonist activity” (J Med Chem, 2011).
pKi: −log10 of the molar value.

Assays:
[1] = target: T1, 5-hydroxytryptamine receptor 1A (Rattus norvegicus) (UniProt P19327); test: Displacement of [3H]8-OH-DPAT from 5-HT1A receptor in rat frontal cortex membrane at 10^-7 M after 45 mins by scintillation counting; format: cell membranes
T1 sequence (whole entry): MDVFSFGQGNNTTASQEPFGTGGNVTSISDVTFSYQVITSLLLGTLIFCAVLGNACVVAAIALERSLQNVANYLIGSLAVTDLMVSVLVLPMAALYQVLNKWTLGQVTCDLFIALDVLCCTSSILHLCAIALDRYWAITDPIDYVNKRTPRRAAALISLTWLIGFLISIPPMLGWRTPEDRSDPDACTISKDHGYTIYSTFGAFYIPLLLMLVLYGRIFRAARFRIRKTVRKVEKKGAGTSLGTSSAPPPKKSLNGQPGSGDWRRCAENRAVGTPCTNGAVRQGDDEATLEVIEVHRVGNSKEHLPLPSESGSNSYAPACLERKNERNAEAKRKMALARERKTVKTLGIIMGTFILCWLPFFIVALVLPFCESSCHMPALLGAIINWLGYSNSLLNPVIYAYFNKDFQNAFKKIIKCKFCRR

[2] = target: 5-hydroxytryptamine receptor 7 (Homo sapiens, UniProt P34969); test: Displacement of [3H]CT from human 5-HT7 receptor expressed in CHO cells by scintillation spectrometry; format: cell-based
Sequence of 5-hydroxytryptamine receptor 7 (P34969 whole entry): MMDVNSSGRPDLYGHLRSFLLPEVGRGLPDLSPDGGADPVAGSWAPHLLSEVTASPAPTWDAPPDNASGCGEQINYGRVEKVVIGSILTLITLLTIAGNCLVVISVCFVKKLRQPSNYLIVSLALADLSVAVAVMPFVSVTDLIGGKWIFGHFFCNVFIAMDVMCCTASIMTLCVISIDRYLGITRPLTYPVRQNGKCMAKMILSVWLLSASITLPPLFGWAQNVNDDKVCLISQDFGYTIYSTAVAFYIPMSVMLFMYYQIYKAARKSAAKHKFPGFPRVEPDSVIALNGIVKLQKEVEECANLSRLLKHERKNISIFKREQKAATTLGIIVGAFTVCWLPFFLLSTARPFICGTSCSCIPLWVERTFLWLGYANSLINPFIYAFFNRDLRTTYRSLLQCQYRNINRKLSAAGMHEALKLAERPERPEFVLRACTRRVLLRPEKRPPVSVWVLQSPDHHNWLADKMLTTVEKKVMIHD
Summary of the method: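 Cloned human 5-HT7 receptor from CHO cells, run under the supplier's recommended conditions with [3H]CT. Nonspecific binding with 25 μM clozapine. Ended by GF/C filtration, then scintillation counting. Ki taken from two nine-concentration displacement curves run in triplicate, single-site fit.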

[3] = target: T2, Adrenergic receptor alpha-1 (Rattus norvegicus, UniProt P15823+P23944+P43140); test: Displacement of [3H]prazosin from alpha1-adrenergic receptor in rat frontal cortex membrane after 45 mins by scintillation spectrometry; format: cell membranes
T2 sequence (P15823 whole entry): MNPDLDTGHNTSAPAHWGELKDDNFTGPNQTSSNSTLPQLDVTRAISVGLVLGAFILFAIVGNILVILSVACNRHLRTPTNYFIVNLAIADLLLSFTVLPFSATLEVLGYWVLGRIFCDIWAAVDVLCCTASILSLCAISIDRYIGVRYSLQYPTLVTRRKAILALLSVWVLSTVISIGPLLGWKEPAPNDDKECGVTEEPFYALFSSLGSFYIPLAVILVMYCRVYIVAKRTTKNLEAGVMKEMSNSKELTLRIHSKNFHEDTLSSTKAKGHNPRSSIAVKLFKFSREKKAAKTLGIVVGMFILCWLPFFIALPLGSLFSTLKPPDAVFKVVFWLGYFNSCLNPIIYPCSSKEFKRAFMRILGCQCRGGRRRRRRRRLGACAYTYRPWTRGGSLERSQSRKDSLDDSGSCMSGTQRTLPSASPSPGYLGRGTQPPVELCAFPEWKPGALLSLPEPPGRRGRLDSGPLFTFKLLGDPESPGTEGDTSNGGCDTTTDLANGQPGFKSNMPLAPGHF
T2 sequence (P23944 whole entry): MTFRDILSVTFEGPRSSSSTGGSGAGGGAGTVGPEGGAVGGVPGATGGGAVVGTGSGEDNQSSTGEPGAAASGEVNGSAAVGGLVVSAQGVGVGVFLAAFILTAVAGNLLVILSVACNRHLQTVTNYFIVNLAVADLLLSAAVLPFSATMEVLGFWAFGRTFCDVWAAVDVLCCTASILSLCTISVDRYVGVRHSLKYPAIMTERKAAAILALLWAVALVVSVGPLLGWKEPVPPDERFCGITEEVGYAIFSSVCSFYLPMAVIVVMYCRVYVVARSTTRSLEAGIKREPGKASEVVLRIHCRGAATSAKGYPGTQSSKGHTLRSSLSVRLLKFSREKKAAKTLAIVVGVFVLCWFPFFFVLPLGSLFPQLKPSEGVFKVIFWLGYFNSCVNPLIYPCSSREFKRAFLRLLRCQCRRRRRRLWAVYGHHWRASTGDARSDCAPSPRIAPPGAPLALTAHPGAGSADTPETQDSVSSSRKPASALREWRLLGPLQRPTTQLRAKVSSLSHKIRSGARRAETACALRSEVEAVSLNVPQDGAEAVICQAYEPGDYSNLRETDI
T2 sequence (P43140 whole entry): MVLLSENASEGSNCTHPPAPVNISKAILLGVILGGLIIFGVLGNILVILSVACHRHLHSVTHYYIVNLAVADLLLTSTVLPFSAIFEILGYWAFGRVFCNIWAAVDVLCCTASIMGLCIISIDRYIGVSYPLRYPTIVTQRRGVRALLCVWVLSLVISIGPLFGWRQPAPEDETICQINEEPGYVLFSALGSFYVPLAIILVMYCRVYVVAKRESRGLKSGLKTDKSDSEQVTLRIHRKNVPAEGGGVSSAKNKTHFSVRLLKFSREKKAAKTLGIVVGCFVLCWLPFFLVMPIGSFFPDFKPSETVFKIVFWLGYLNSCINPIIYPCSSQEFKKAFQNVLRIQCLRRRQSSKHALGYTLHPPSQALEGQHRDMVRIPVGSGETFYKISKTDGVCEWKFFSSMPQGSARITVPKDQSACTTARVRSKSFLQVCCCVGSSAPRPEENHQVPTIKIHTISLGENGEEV
Summary of the method: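 Rat frontal cortex tissue frozen on dry ice, homogenised in 50 mM Tris-HCl pH 7.7 and washed by centrifugation. [3H]prazosin at 0.6 nM; 10 μM prazosin defines nonspecific binding. 45 min at 25 °C, GF/B filtration, scintillation counting. Triplicates; Ki from two nine-concentration curves fitted to a single-site model.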

[4] = Selectivity ratio of Ki for 5-HT1A receptor in rat frontal cortex membrane to Ki for human 5-HT7 receptor; format: cell membranes
[5] = Selectivity ratio of Ki for alpha1-adrenergic receptor in rat frontal cortex membrane to Ki for human 5-HT7 receptor; format: cell membranes
[6] = Metabolic stability in human liver microsomes after 60 mins by HPLC-MS/MS analysis; format: ADME, Microsome; details: read-out: Stability
Summary of the method: (§1)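 Test compound at 100 nM final incubated with rat or human liver microsomes (0.33 mg/mL) at 37 °C for 0, 5, 15, 30 and 60 min. Buffer Tris-HCl pH 7.4 with Mg2+ and BSA. Reaction started with NADPH and stopped with ice-cold MeOH. Parent compound measured by HPLC-MS/MS, positive-ion MRM.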

[7] = Metabolic stability in rat liver microsomes after 60 mins by HPLC-MS/MS analysis; format: ADME, Microsome; details: read-out: Stability; summary of the method: as §1
Rattus norvegicus = test: Anxiolytic activity in ip dosed Wistar rat assessed as number of punished licks administered 30 mins prior to test by conflict drinking Vogel test; format: functional; details: read-out: MED
Summary of the method: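 Male Wistar rats, 160–180 g, water-deprived 48 h and fasted 24 h. Drug or vehicle given ip 30 min before testing, carried out in a quiet room at 23 °C between 07:30 and 13:00. Modified Vogel procedure. Mean ± SEM tolerated shocks per group, one-way ANOVA with Duncan's test; MED reported.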

Mus musculus [8] = test: Anxiolytic activity in ip dosed NMRI mouse assessed as behavioral activity administered 30 mins prior to test measured up to 5 mins by light-dark test; format: functional; details: read-out: MED
Summary of the method: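 Male NMRI mice, 25–33 g, housed in the dark, dosed ip 30 min before test. Each mouse placed in the centre of the lit side of an automated two-compartment chamber under a 2-lx light. Activity recorded for 5 min: time in each area, transitions, horizontal and vertical activity. Means ± SEM, one-way ANOVA with Duncan's test; MED reported.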

Mus musculus [9] = test: Antidepressant activity in ip dosed NMRI mouse assessed as decrease in immobility time administered 30 mins prior to test measured last 4 mins of 6 mins testing period by forced swimming test; format: functional; details: read-out: MED
Summary of the method: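 Mice given drug or vehicle ip 30 min before test. Each mouse placed in a 17.7 cm high, 12 cm diameter glass cylinder holding 25 °C water to 12.5 cm depth, four mice at a time. Immobility (floating, only movements keeping head above water) timed over the last 4 min of a 6 min session.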

[10] = target: Adrenergic receptor alpha-1 (Rattus norvegicus) (UniProt P15823+P23944+P43140); test: Displacement of [3H]prazosin from alpha1-adrenergic receptor in rat frontal cortex membrane at 10^-7 M after 45 mins by scintillation spectrometry; format: cell membranes
Summary of the method: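 Rat frontal cortex membranes (tissue frozen on dry ice, homogenized in 50 mM Tris-HCl pH 7.7, washed by repeated 40 000 g spins at 4 °C) incubated with 0.6 nM [3H]prazosin, 45 min at 25 °C, triplicates; nonspecific binding with 10 μM prazosin. Filtration over GF/B filters presoaked in 0.05% polyethylenimine, scintillation counting; single test concentration 10^-7 M.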

[11] = target: T3, 5-hydroxytryptamine receptor 1A (Rattus norvegicus, UniProt P19327); test: Displacement of [3H]8-OH-DPAT from 5-HT1A receptor in rat frontal cortex membrane after 45 mins by scintillation counting; format: cell membranes
T3 sequence (P19327 whole entry): T1 sequence (whole entry)
Summary of the method: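 Membranes from adult rat frontal cortex, prepared in 50 mM Tris-HCl pH 7.7 with washes and a 37 °C preincubation. Incubation buffer: 6.66 mM CaCl2, 16.66 μM pargyline, 0.166% ascorbic acid. Ligand 1.5 nM [3H]8-OH-DPAT; 10 μM 5-HT defines nonspecific binding. 45 min at 25 °C, GF/B filtration, scintillation counting. Triplicates; Ki from two nine-point curves, single-site fit.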

Compound	inhibition [1] [%]	pKi [2]	Ki [3] [nM]	Ratio Ki [4]	Ratio Ki [5]	remaining at 1 h [6] [%]	remaining at 1 h [7] [%]	minimal effective dose (Rattus norvegicus) [mg/kg]	minimal effective dose (Mus musculus [8]) [mg/kg]	minimal effective dose (Mus musculus [9]) [mg/kg]	inhibition [10] [%]	pKi [11]
CCC1(CCCCN2CCN(c3ccc(Cl)cc3)CC2)C(=O)Nc2c(Cl)cc(Cl)cc21 (configuration not stated)	5	8.02	110	> 100	12	53	76	5	1	> 30		
O=C1Nc2ccc(F)cc2C1CCCCN1CC=C(c2cccc(C(F)(F)F)c2)CC1 (configuration not stated)		7.40									11	7.26
CCC1(CCCCN2CCN(c3ccc(Cl)cc3)CC2)C(=O)Nc2c1cc(Cl)c(F)c2Cl (configuration not stated)	10	7.02	380		4	76	72	> 20	> 10	> 30		
